CYP2C9 activ: human CYP2C9 activators, primary screen, biochemical, luminescence. Cytochrome P450 2C9 (Homo sapiens), P11712. recombinant CYP2C9, luciferin-H conversion; stronger effect = higher value; factor 1 = untreated enzyme, 0 = blocked. activation factor at 5 µM. 1.4% of 96,000 active;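 active means activation factor of 2 or more for CYP2C9 at a 5 µM dose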
CYP2C19 activ: human CYP2C19 activators, primary screen, biochemical, luminescence; Cytochrome P450 2C19 (Homo sapiens), P33261; recombinant CYP2C19, luciferin-H EGE luminescence; stronger effect = higher value; 0 = fully inhibited enzyme, 1 = untreated enzyme; 96,000 tested, under 10 active; activation factor at 5 µM;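 active means activation factor of at least 2 at 5 µM in the primary screen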
Cav32 inh: Cav3.2 calcium influx blockers – cell-based, Fluo-4 calcium fluorescence, FDSS, MLSMR library, primary screen; 4% of 100,000 active; B-score at 10 µM; Cav3.2-expressing cells; stronger effect = lower value;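 active means single-dose well whose peak fluorescence ratio is a statistical outlier from its plate by either plate-standardised score or position-corrected B-score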
Target sequence (O95180 whole entry, looked up): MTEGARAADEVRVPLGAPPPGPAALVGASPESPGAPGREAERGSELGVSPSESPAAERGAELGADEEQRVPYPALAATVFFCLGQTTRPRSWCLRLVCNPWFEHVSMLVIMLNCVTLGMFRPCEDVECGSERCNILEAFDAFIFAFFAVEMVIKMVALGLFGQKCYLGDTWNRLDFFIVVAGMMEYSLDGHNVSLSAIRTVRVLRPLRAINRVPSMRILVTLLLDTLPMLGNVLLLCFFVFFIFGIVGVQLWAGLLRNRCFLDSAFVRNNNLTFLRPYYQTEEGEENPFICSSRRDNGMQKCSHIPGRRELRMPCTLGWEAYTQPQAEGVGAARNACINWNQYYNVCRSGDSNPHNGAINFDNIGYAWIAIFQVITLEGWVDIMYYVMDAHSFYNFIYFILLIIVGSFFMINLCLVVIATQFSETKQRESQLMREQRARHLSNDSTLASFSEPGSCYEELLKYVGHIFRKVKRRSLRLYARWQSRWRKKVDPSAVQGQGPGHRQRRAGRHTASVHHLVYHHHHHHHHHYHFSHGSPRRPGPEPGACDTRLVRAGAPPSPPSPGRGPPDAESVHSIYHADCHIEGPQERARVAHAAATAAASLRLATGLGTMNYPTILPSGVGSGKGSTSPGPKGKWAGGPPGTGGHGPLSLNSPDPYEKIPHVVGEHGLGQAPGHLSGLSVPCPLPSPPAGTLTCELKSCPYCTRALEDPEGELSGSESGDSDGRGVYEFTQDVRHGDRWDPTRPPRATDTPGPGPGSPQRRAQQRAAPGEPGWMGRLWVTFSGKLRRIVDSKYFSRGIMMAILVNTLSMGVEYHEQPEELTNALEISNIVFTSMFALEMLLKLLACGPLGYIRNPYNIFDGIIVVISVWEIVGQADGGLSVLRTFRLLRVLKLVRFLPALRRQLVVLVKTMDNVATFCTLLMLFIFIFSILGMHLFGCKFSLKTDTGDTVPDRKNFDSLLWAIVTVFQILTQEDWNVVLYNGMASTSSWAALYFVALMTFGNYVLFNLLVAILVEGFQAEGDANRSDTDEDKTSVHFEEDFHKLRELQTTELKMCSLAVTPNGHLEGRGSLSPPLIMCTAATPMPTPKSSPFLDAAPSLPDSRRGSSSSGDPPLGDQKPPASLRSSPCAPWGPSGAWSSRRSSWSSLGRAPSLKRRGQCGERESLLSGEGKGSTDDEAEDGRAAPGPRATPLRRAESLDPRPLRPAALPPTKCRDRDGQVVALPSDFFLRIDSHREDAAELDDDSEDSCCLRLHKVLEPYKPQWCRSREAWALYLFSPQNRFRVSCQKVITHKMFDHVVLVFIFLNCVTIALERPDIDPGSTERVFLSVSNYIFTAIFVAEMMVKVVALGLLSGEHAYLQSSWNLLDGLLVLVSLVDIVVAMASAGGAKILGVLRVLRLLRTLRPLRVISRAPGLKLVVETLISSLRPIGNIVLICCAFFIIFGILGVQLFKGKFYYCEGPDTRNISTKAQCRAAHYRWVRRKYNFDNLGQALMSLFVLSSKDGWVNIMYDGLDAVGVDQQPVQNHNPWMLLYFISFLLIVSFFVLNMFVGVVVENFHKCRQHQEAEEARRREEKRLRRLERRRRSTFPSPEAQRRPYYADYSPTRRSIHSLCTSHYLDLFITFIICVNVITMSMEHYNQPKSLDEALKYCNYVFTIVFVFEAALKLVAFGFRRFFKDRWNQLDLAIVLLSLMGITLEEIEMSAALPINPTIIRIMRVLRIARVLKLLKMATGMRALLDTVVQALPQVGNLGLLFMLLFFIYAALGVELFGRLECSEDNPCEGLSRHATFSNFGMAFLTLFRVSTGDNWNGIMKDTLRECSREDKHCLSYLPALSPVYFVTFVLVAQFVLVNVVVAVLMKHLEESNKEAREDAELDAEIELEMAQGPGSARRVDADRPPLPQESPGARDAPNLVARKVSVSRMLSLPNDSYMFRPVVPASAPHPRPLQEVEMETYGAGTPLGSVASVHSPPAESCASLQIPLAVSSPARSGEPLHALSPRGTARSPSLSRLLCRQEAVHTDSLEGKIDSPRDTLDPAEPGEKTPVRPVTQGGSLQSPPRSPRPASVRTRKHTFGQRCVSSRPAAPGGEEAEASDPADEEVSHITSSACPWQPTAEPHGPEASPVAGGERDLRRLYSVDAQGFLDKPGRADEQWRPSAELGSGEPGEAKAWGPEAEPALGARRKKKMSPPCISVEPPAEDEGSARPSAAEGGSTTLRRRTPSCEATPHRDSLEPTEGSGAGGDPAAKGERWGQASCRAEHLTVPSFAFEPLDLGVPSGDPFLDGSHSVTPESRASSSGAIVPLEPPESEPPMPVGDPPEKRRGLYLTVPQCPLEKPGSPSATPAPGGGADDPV
Rev-RRE block: HIV-1 Rev-RRE binding inhibitors, primary screen, biochemical, FRET, protein-RNA interaction | inhibition, % at 8 µM | P05866 | Rev peptide-RRE RNA binding | AID 704, 2007 | 0.79% of 97,000 active;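 active means inhibition above the screen-wide mean plus 3 SD, cut at about 35% in these data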
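Test system: Cy5-tagged RRE RNA duplex with fluorescein-tagged Rev peptide; Probe or stimulus: labelled Rev peptide; Schedule: 5 min preincubation and 15 min binding, 25 °C; Signal: FRET fluorescence readout; Evaluation: % inhibition from 671/540 nm acceptor-to-donor ratio, scaled between controls; Control set: DMSO and neomycin B.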
CYP2C19 inh: blockers of cytochrome P450 2C19 activity – biochemical, luminescence, ADME assay, primary screen; AID 778, 2007; inhibition, % at 5 µM; CYP2C19 Supersomes, luciferin-H EGE luminescence, 30 min; P33261; 21% of 96,000 active;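 active means CYP2C19 inhibition above a set limit at 5 µM in the primary screen, cut at about 50% in these data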
CYP2C9 inhib: blockers of cytochrome P450 2C9 activity – biochemical, luminescence, ADME assay, primary screen. inhibition, % at 5 µM. AID 777, 2007. P11712. 20% of 96,000 active. CYP2C9 Supersomes, luciferin-H conversion;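 active means blocking of liver enzyme CYP2C9 beyond about 50% at 5 µM, limit read from the data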
Each line names hits and unclear results; the compound was inactive in the other large screens. Shown are actives, neighbours in structure and some others; about 27% of the full set was active somewhere.

O=C(CCCN1C(=O)c2cccnc2C1=O)N1CC(=O)N(CCc2ccccc2)C(=O)C1	none
Cc1ccccc1N1CCN(C(=O)CCN2C(=O)c3ccccc3C2=O)CC1	none
COc1cccc2cc(C(=O)N3CCc4ccccc4C3)c(=O)oc12	CYP2C9 activ 2 (no result: Rev-RRE block)
CCCNC(=O)NC(=O)CSc1ccc2c(c1)OCCO2	CYP2C19 inh 75.6
COCc1cc(C)nc(SCC(=O)Nc2ccc3c(c2)OCO3)c1C#N	CYP2C19 inh 75.7
CC(C)CNC(=O)c1ccccc1NC(=O)CN(c1ccc2c(c1)OCCO2)S(C)(=O)=O	CYP2C9 inhib 92.7
Clc1ccsc1-c1csc(-c2cccnc2)n1	CYP2C19 inh 62.0
COc1ccc(OC)c2c1sc(=NC(=O)C(C)(C)C)n2C	none (no result: Cav32 inh)
CC(c1cccs1)N(C(=O)Nc1ccccc1)C1CCCCC1 (configuration not stated)	none
Cc1nc2c(c(=O)n1CCC1=CCCCC1)c1nc3ccccc3nc1n2/N=C/c1ccco1	CYP2C9 inhib 71 (no result: Cav32 inh)
CCOc1ccc2nc(NC(=O)Cn3cnc4c3c(=O)n(C)c(=O)n4C)sc2c1	CYP2C19 inh 69 (no result: Rev-RRE block)
O=C(NCc1cccnc1)C1CCCN(S(=O)(=O)c2ccc(Br)cc2)C1 (configuration not stated)	CYP2C19 inh 63
COc1cccc(C2CC(c3ccc(Cl)cc3Cl)Nc3nc(N)nn32)c1 (configuration not stated)	CYP2C19 inh 67, CYP2C9 inhib 54
COc1ccc(CCNC(=O)CSc2nc(N)c(C#N)c(-c3cccs3)c2C#N)cc1OC	none
Cc1ccccc1Nc1nnc(SCC(=O)NC(=O)NCc2ccco2)s1	none (no result: Cav32 inh, Rev-RRE block)
Cc1ccc(C)c(OCCCC(=O)Nc2nccs2)c1	Cav32 inh -4.62
Cc1ccc2nc(SCC(=O)c3ccc4c(c3)OCO4)[nH]c2c1	CYP2C9 inhib 69 (no result: Cav32 inh)
O=C1NC(c2ccccc2)C(C(=O)c2cccs2)=C1O (configuration not stated)	none
CCC(C)(C)n1nnnc1C(c1cc2cc(C)cc(C)c2[nH]c1=O)N1CCN(Cc2ccc3c(c2)OCO3)CC1 (configuration not stated)	CYP2C9 inhib 80 (no result: Cav32 inh)
Cc1ccc(CN(C(=O)c2cc3ccccc3oc2=O)C2CCS(=O)(=O)C2)cc1 (configuration not stated)	none
C=CCNCCCCOc1ccc(C)cc1[N+](=O)[O-]	none
C=CCn1c(=O)c2ccccc2n2c(SCC(=O)Nc3cc(C)on3)nnc12	CYP2C9 inhib 50.4
O=C(NCc1ccc2c(c1)OCO2)C1CC(=O)N(C2CCCCCC2)C1 (configuration not stated)	none (no result: Rev-RRE block)
Cn1c(SCC(=O)NCc2ccccc2)nnc1C1CC1	none
Cc1ccc(NC(=O)CSc2nnc(-c3ccc(S(=O)(=O)N4CCCC4)cc3)o2)cc1C	CYP2C9 inhib 54
Cc1nn(CC(=O)NNC(=S)Nc2ccccc2)c(C)c1[N+](=O)[O-]	none
Cc1ccc2[nH]c(=O)c(C(c3nnnn3C3CCCC3)N3CCCc4ccccc43)cc2c1 (configuration not stated)	none (no result: CYP2C9 activ, CYP2C19 activ, CYP2C19 inh, CYP2C9 inhib)
C#CCOC(=O)c1ccccc1C(=O)n1nnc2ccccc21	CYP2C19 inh 88, CYP2C9 inhib 66
CCc1cc2c(=O)n(C(C)C(=O)OC3CCCCC3)cnc2s1 (configuration not stated)	none
COC(=O)c1ccc(OC)cc1OCC(=O)N1CCN(c2ccc(F)cc2)CC1	CYP2C19 inh 64
CCc1ccc(C2CC(c3ccccc3C)n3nc(N)nc3N2)cc1 (configuration not stated)	none (no result: Rev-RRE block)
CCOc1ccc(OCCSc2nnnn2-c2ccccc2)cc1	CYP2C9 inhib 50
C=CCOc1ccc(C(=O)N(Cc2ccc(N(C)C)cc2)C2CCS(=O)(=O)C2)cc1 (configuration not stated)	none
O=C(C1CCC1)N1CCc2cc(S(=O)(=O)NCCN3CCN(c4ccccc4F)CC3)ccc21	CYP2C9 inhib 58.9
O=C(OCCN1C(=O)c2ccccc2C1=O)c1cc(=O)[nH]c2ccccc12	none
COc1ccccc1NC(=O)C(C)NS(=O)(=O)c1ccccc1 (configuration not stated)	CYP2C9 activ 2.7, CYP2C19 inh 51
COc1ccc(OC)c(NC(=O)Cc2coc3ccc4ccccc4c23)c1	CYP2C19 inh 96
C=CCn1c(SCC(=O)Nc2c(C)cccc2C)nnc1-c1cnccn1	CYP2C19 inh 99.9
O=C(CNC(=O)c1ccco1)Nc1cc(Cl)ccc1N1CCOCC1	CYP2C9 inhib 73
COc1ccccc1CNC(=O)C(C)NS(=O)(=O)c1ccc(C)cc1 (configuration not stated)	CYP2C9 activ 2.1
COc1ccc(-n2cnc3sc(-c4ccccc4)cc3c2=O)cc1	none
Cc1ccc(-n2nnc3c(=O)n(CC(=O)NCC4CCCO4)cnc32)cc1 (configuration not stated)	none
O=C(c1ccncc1)N1CCN(C(=O)c2cccs2)CC1	CYP2C19 inh 72
Cc1nnsc1NC(=O)OCc1ccc(C(C)(C)C)cc1	none
O=C(NN=C1c2ccccc2-c2ccccc21)c1ccccc1Br	Cav32 inh -4
CCOC(=O)C1CCCN(c2cc(C)nc3cc(-c4ccc(Cl)cc4)nn23)C1 (configuration not stated)	none (no result: CYP2C9 activ, CYP2C19 activ, CYP2C19 inh, CYP2C9 inhib)
COc1ccc(N2CCN(C(=O)Cc3nn(C)c(=O)c4ccccc34)CC2)cc1	none
COC(=O)c1nn(-c2ccccc2)c(Cl)c1/C=N/OCc1ccc(C)cc1	none
COC(=O)c1ccccc1NC(=O)c1cccc(NC(=O)c2ccc(Br)o2)c1C	Cav32 inh -5
COC(=O)c1c(C)[nH]c(C)c1-c1ccc(C)cc1	CYP2C19 inh 82
CCOc1ccc(C2CC(c3ccccc3C)n3ncnc3N2)cc1 (configuration not stated)	CYP2C19 inh 64
O=C(Nc1ccc(O)c2c(=O)cc(-c3ccccc3Cl)oc12)c1cccs1	none (no result: CYP2C9 activ, CYP2C19 activ, Rev-RRE block, CYP2C19 inh, CYP2C9 inhib)
CC(C)OC(=O)c1ccc(NC(=O)C2C3CC4OC(=O)C2C4C3)cc1 (configuration not stated)	none (no result: CYP2C9 activ, CYP2C19 activ, CYP2C19 inh, CYP2C9 inhib)
O=C(/C=C/c1ccco1)NC(=S)Nc1cccc(-c2nc3ccccc3o2)c1	none (no result: Cav32 inh)
COc1ccc(N=C2S/C(=C\c3cc(C)n(C)c3C)C(=O)N2C)cc1	CYP2C19 inh 51, CYP2C9 inhib 55
COC(=O)c1ccc(CN(C(C)=O)c2ccccc2)o1	CYP2C19 inh 69
C=CCOc1nc(-c2ccncc2)nc2ccccc12	CYP2C19 inh 79, CYP2C9 inhib 64
CCCC1C2CN(C(C)C)CC=C2C(C#N)=C(N)C1(C#N)C#N (configuration not stated)	Rev-RRE block 70.1 (no result: Cav32 inh)

Screens (PubChem BioAssay)
